# Shown is part of a subset that was picked to be rich in hits.
# CHOP inh – inhibitors of CHOP induction in ER stress response; inhibition, % at 10 µM; CHO-K1 CHOP-promoter luciferase, tunicamycin-induced, 15-18 h; 220,000 compounds, 3.8% hits;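 active means compounds that reduced the stress-induced luciferase reporter signal by more than about 70% of percent inhibition, limit read from the data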;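 further: 0% = tunicamycin plus vehicle and 100% = wells without tunicamycin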
# NOD2-RIPK2 inh – NOD2-RIPK2 protein interaction inhibition. O43353. 360,000 compounds, 0.38% hits. inhibition, % at 4.98 µM. CHO BLA complementation NOD2-RIPK2, CCF4 ratio. AID 624267; in the data active means inhibition above about 21%;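 further: 0% = vehicle only and 100% = reference blocker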
# UPR XBP1 act – activators of adaptive arm of unfolded protein response (XBP1) | CHO-XBP1 luciferase reporter, IRE1-XBP1 UPR activation, luminescence; percent of tunicamycin response, DMSO as zero | activation, % at 20 µM | 330,000 compounds, 0.33% hits;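 active means versus positive control, 20 µM dose yields 30% or more activation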;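 further: 100% = tunicamycin at 10 µg/mL and 0% = DMSO only wells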
#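 Material: CHO cell line with stable XBP1 luciferase reporter; schedule: 16-18 h cell attachment at 37 °C, then 6 h compound exposure; signal: glow luminescence from Steady-Glo reagent; medium: serum-containing F12 medium, 10% FBS; benchmarks: tunicamycin 10 µg/mL and vehicle-only wells; read-out: percent activation relative to tunicamycin reference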
# TLR9-MyD88 block – TLR9-MyD88 interaction inhibition. CHO BLA complementation TLR9-MyD88, CCF4 FRET ratio. inhibition, % at 4.98 µM. 340,000 compounds, 0.21% hits. AID 504734;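 active means inhibition above the mean over all tested compounds plus 3 SD, cut at about 21% in these data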;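 further: 0% = DMSO only wells and 100% = clavulanate BLA inhibitor control wells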
# UPR CHOP act – apoptotic UPR (CHOP) activation; 330,000 compounds, 0.34% hits; activation, % at 10 µM; CHO-CHOP luciferase reporter, luminescence; percent of tunicamycin response over DMSO baseline; AID 449763;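 active means at 10 µM dose, activation of 40% or more, normalized to positive control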;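 further: 100% = tunicamycin at 10 µg/mL and 0% = DMSO alone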
#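 Test system: CHO CHOP reporter cells. Input: 500 CHO-CHOP cells per well. Medium: F12 with 10% FBS. Technique: luciferase luminescence. Measure: percent activation relative to tunicamycin control. Dosing: 10 µM compound, 0.5% DMSO. Timing: 16-18 h cell attachment, then 6 h compound exposure, 37 °C.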
# TLR4 MyD88 comp – inhibitors of human TLR4-MyD88 binding; O00206+Q99836; HeLa CL3-4 TLR4/MyD88 BLA complementation, FRET ratio; inhibition, % at 8.4 µM; 200,000 compounds, 0.18% hits; AID 861; in the data active means inhibition above about 25%;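 further: 0% = vehicle and 100% = reference inhibitor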
# An asterisk follows results filed as active; / = no result shown.
SMILES,CHOP inh,NOD2-RIPK2 inh,UPR XBP1 act,TLR9-MyD88 block,UPR CHOP act,TLR4 MyD88 comp
Clc1ccc(Sc2cnc3ccccc3n2)cc1,76*,-1,0,-8,3,3
CN(CCOCCOc1ccc2ccccc2c1)Cc1ccccc1,71*,-6,5,-6,0,-8
COc1ccc2oc(=O)c(C(=O)Nc3cccc(C)c3)cc2c1,82*,-10,10,2,7,0
Cc1ccsc1C(=O)OCC(=O)NC1CC1,/,-2,-1,-1,1,/
CCOC(=O)c1cc2c(=O)n3ccccc3nc2n(Cc2ccco2)c1=NC(=O)c1ccc(OC)cc1,5,3,-3,3,0,4
COc1ccc(/C=N/NC(=O)CCCOc2ccc(Cl)cc2Cl)cc1,85*,-2,0,3,-1,8
CC(C)N1CCc2c(sc(NC(=O)c3ccc([N+](=O)[O-])o3)c2C(N)=O)C1,/,15,-6,13,6,/
CCOC(=O)C1=C(C)NC(=O)C(C#N)C1c1ccco1 (stereo not given),70*,2,-1,-2,-1,3
O=C(Cn1ncc2c1-c1ccccc1OC2)N1CCc2ccccc21,49,8,-2,4,-1,-1
Cc1ccc(N/N=C2\CC(=O)c3ccccc32)cc1Cl,18,/,96*,/,49*,0
CCCCCCCCCn1ccc(=N)cc1,76*,-6,7,-6,11,/
CC(C)CNC(=O)C1(C)CCCN1C(=O)c1ccc2ccccc2n1 (stereo not given),/,-7,/,/,/,/
Cn1c(/C=N/NC(=O)c2ccccc2Br)nc2ccccc21,84*,-2,-3,-5,-2,4
O=C(NCc1ccccn1)[C@@H]1CCCN1C(=O)[C@@H]1CCCN1C(=O)c1cccc2ccccc12,/,-13,/,/,/,/
Cc1cccc(OCCCN2CCCCCC2)c1,-12,2,-2,-8,1,6
COC(=O)[C@]12CCCCC=C1N(CCC1=CCCCC1)C(=O)[C@H](CC(=O)NCCc1ccccc1OC)C2,/,-8,/,/,/,/
Clc1ccc2[nH]c3c(c2c1)CCc1cn[nH]c1-3,87*,-6,3,-4,4,-1
CCOc1ccc(C(=O)Nc2cc(-c3nc4ccccc4[nH]3)ccc2C)cc1[N+](=O)[O-],10,3,7,2,2,-6
COc1cccc(OC)c1OCCCCc1c(C)n[nH]c1C,-6,4,-2,-2,-1,8
Cc1ccccc1Nc1nc(N)nc(CSc2nnnn2-c2ccccc2)n1,54,-4,-3,-1,-1,5
Cc1cc(/C=N/n2c(COc3ccccc3)nc3ccccc3c2=O)c(O)c([N+](=O)[O-])c1,34,0,-1,-5,-1,2
Cc1cccc(N2CCN(C(=O)c3cc4c(=O)n(C)c5ccccc5c4n3C)CC2)c1C,79*,-10,0,4,2,-16
O=C(CCN1CCN(Cc2ccccc2)CC1)Nc1cccc(Br)c1,/,-13,-4,-1,1,/
Cc1nc(N/N=C/c2ccccn2)sc1C,86*,/,/,/,/,2
CCOc1ccc(C(=O)Nc2ccccc2-c2ccccc2)cc1Cl,81*,-1,-2,-2,-3,2
SMILES,CHOP inh,NOD2-RIPK2 inh,UPR XBP1 act,TLR9-MyD88 block,UPR CHOP act,TLR4 MyD88 comp
O=C(CSc1cccc(C(F)(F)F)c1)N1CCN(S(=O)(=O)c2ccccc2)CC1,81*,4,-6,-1,0,-3
Fc1ccc(N/N=C/C=C/c2ccccc2)c(F)c1,77*,0,6,-6,4,13
COc1ccccc1Cc1c(C(C)(C)C)nc2ccc(C)cn12,/,-7,/,/,/,/
CCCC1CCC(c2ccc(C(N)=O)cc2)CC1 (stereo not given),/,0,5,2,-1,-10
O=c1cc(CN2CCN(c3cccc(Cl)c3)CC2)c2cc(O)c(-c3ccccc3)cc2o1,56,-4,0,-1,8,-15
CC(=O)N(C(C)=O)c1ccc(Oc2ccc(Oc3ccc(N(C(C)=O)C(C)=O)cc3)cc2)cc1,/,8,/,-9,/,/
CC(C)(C)c1ccc(NC(=O)Cn2cnc3cc([N+](=O)[O-])ccc3c2=O)cc1,91*,-5,-4,/,4,0
CS(=O)(=O)c1ccc(Nc2nc(C(N)CCc3ccccc3)cs2)cc1 (stereo not given),/,3,/,/,/,/
C[C@]12CC(O)C3C(CCC4=CC(=O)CC[C@@]43C)C1CCC2c1csc(-c2ccccc2)n1 (stereo not given in full),23,7,4,0,2,/
Cc1ccc(C(C(=O)NC2CCCC2)N2CCc3ccccc32)cc1 (stereo not given),79*,-10,-1,3,1,4
CC(=O)c1cccc(NC(=O)C2CCCN2S(=O)(=O)c2cccs2)c1 (stereo not given),/,-7,/,-7,/,/
Cc1nn(-c2ccccc2)c(Cl)c1/C=C1\N=C(c2ccccc2)OC1=O,/,/,/,/,/,-5
COc1ccccc1-n1cnc2cc(NS(=O)(=O)c3ccc(Br)cc3)ccc21,79*,9,0,-8,1,1
O=C(CC1S/C(=N/N=C/c2cccs2)NC1=O)Nc1ccc(Cl)cc1 (stereo not given),94*,-8,9,1,0,1
CN1CCN(c2ccccc2NC(=O)c2cccc(OCc3ccccc3)c2)CC1,78*,-10,-2,-6,0,-16
CC[C@H](CO)Nc1nc(Nc2cccc(Cl)c2)c2ncn(C(C)C)c2n1,83*,21,4,7,0,/
CCCCOC(=O)/C=C/c1ccc(OC(=O)OC)c(OC(=O)OC)c1,-20,14,-2,-1,0,3
COc1cccc(C(=O)Oc2ccccc2/C=C\C(=O)c2cc3ccccc3o2)c1,44,10,/,5,/,12
CCc1ccc2c(c1)C(c1ccc([N+](=O)[O-])cc1)=NNC(c1ccc(Br)cc1)=N2,84*,6,0,-2,15,8
c1ccc2c(c1)ncn2CCCCOc1ccc2c(c1)CCC2,70*,-7,2,5,-1,4
CCn1c(=O)c(C(=O)Nc2ccccn2)c(O)c2ccccc21,81*,-5,0,2,0,3
Cc1ccc(S(=O)(=O)C[C@@H]2OC3CCCCC3N2S(=O)(=O)c2ccc(C)cc2)cc1 (stereo not given in full),/,6,/,/,/,/

# Screening data from PubChem BioAssay.
